Holding throughout (type): cell-based
In assay [1] the target is T1, N-acylethanolamine-hydrolyzing acid amidase (Homo sapiens) (UniProt Q02083).
T1 sequence (whole entry): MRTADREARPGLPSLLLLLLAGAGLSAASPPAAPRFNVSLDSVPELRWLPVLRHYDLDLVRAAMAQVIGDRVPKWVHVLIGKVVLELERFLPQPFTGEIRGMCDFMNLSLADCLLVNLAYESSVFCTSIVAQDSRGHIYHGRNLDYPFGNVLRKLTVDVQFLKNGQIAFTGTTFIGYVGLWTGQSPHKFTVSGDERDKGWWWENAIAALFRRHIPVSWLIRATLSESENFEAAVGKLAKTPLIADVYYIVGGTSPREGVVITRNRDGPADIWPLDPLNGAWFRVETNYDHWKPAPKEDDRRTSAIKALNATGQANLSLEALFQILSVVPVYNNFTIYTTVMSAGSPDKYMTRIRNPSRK
Description: Inhibition of recombinant human NAAA expressed in HEK293 cells using PAMCA as fluorogenic substrate at 50 uM preincubated for 30 mins followed by substrate addition and measured after 50 mins by fluorescence assay relative to control. The gist of the method: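 Lysosomal-type enzyme-enriched lysate from HEK-293 cells stably expressing human NAAA (4 μg protein), preincubated 30 min with compound or 5% DMSO in 100 mM citrate/phosphate pH 4.5 with 3.0 mM DTT, 0.1% NP40, 0.05% BSA, 150 mM NaCl. Reaction started with PAMCA substrate (2 μM), run 50 min at 37 °C. Fluorescence read at ex 355/em 460 nm against enzyme-free background.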

Assay [2] addresses T1, N-acylethanolamine-hydrolyzing acid amidase (Homo sapiens). In words: Inhibition of ARN14686 probe binding to human NAAA expressed in HEK293 cells preincubated for 2 hrs followed by ARN14686 probe addition and measured after 15 mins by fluorescence assay. The note with it: time 135.0 min. The gist of the method: (§1)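 Lysosomal enrichment (0.5 mg/mL) from HEK293 cells overexpressing human NAAA was preincubated 2 h at 37 °C with compound at a final 20 μM (2% DMSO); DMSO-only controls were included. ARN14686 probe (20 μM) was then added at 37 °C for 15 min or 4 h. An Alexa Fluor 545 azide was attached by CuSO4/TCEP/TBTA click chemistry (2 h, 25 °C). Read-out was SDS-PAGE in-gel fluorescence at 532 nm, with Coomassie loading control.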

Assay [3] shares this target. Description: Inhibition of ARN14686 probe binding to human NAAA expressed in HEK293 cells preincubated for 2 hrs followed by ARN14686 probe addition and measured after 4 hrs by fluorescence assay. As to conditions: time 6.0 hrs. In a few lines: as §1

Molecules are shown by their SMILES. Active and inactive are the calls of the source. The rule behind the calls is not given here.

Usually inhibition stands for the relative decrease from the control value, in per cent.

On to `Cc1n[nH]c(C)c1C(=O)N1CCC(Oc2cnccn2)CC1`, for which the inhibition in assay [1] was below 10%.
Same read-out and setting: for `Cc1n[nH]c(C)c1S(=O)(=O)N1CCC(Nc2cnccn2)CC1` the value was below 10%; for `COc1n[nH]c(C)c1S(=O)(=O)N1CCC(Oc2cnccn2)CC1`, below 10%; for `O=S(=O)(c1cn[nH]c1)N1CCC(Oc2cnccn2)CC1`, below 10%.
On the same count and under the same terms, for `Cc1n[nH]c(C)c1S(=O)(=O)N1CC(Oc2cnccn2)C1` the value was below 10%.
`Cc1n[nH]c(C)c1S(=O)(=O)N1CCC(Cc2cnccn2)CC1`: the inhibition in assay [1] is below 10%.
On the same count and under the same terms, for `Cc1n[nH]c(C)c1S(=O)(=O)N1CCC(c2cnccn2)CC1` the value was below 10%; for `Cc1n[nH]cc1S(=O)(=O)N1CCC(Oc2cnccn2)CC1`, below 10%; for `Cc1nn(C)c(C)c1S(=O)(=O)N1CCC(Oc2cnccn2)CC1`, below 10%.
For `Cc1n[nH]c(C)c1S(=O)(=O)N1[C@@H]2CC[C@H]1C[C@H](Oc1cnccn1)C2`, the inhibition in assay [1] was below 10%.
In the case of `CCOCc1cnc(O[C@H]2C[C@H]3CC[C@@H](C2)N3S(=O)(=O)c2c(C)n[nH]c2C)cn1`, in assay [2], the inhibition entry is “Active”. For the same compound, the inhibition result in assay [3] is “inactive”.
For the compound `Cc1n[nH]c(C)c1S(=O)(=O)N1C[C@H]2CCC[C@@H](C1)[C@H]2Oc1cnccn1`, in assay [1], the inhibition was below 10%.
Regarding `Cc1noc(C)c1S(=O)(=O)N1CCC(Oc2cnccn2)CC1`, the inhibition in assay [1] is below 10%.
`Cc1cnn(C)c1S(=O)(=O)N1CCC(Oc2cnccn2)CC1`: the inhibition in assay [1] was below 10%.
For the compound `Cc1n[nH]c(C)c1S(=O)(=O)N[C@H]1CC[C@H](Oc2cnccn2)CC1`, in assay [1], the inhibition is below 10%.

For the origin of these results see ChEMBL document CHEMBL4837248, “Discovery and SAR Evolution of Pyrazole Azabicyclo[3.2.1]octane Sulfonamides as a Novel Class of Non-Covalent N-Acylethanolamine-Hydrolyzing Acid Amidase (NAAA) Inhibitors for Oral Administration” (J Med Chem, 2021).
